Most compounds without a hit are left out; they make up all but 2.9% or so of the library.
MEKK2mut PB1 HTS = signal of MEK5 binding to mutant human MEKK2 PB1 domain | percent response, % at 10 µM | actives 0.35% (n = 290,000) | AID 1530 | bead flow cytometry, Alexa488-MEK5 binding to MEKK2 mutant; in the data active = percent response above about 24%, passing the limit was not always enough
MEKK3 PB1 HTS = raises or lowers MEK5 binding to the human MEKK3 PB1 domain. actives 1.4% (n = 290,000). bead-based flow cytometry, Alexa488-MEK5 binding to MEKK3; actives lie on both sides; 0 = blocked by unlabeled MEK5, 100 = vehicle. binding response (% of control), % at 10 µM. Q99759;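 active = binding response more than 3 SD above or below the average of its plate-row segment, actives on both sides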;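 also: Alexa488 bead fluorescence after subtracting the streptavidin-only scavenger bead signal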
Apaf-1 inh = inhibitors of human Apaf-1 apoptosome; O14727; reconstituted apoptosome caspase-3 activity, DEVD-Rh110 fluorescence; inhibition, % at 20 µM; actives 0.71% (n = 330,000); AID 489030; active = inhibition of at least 40% at 20 µM;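 also: plate controls were DMSO wells for no effect and DEVD-CHO caspase inhibitor wells for full effect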
Target sequence (O14727 whole entry, looked up): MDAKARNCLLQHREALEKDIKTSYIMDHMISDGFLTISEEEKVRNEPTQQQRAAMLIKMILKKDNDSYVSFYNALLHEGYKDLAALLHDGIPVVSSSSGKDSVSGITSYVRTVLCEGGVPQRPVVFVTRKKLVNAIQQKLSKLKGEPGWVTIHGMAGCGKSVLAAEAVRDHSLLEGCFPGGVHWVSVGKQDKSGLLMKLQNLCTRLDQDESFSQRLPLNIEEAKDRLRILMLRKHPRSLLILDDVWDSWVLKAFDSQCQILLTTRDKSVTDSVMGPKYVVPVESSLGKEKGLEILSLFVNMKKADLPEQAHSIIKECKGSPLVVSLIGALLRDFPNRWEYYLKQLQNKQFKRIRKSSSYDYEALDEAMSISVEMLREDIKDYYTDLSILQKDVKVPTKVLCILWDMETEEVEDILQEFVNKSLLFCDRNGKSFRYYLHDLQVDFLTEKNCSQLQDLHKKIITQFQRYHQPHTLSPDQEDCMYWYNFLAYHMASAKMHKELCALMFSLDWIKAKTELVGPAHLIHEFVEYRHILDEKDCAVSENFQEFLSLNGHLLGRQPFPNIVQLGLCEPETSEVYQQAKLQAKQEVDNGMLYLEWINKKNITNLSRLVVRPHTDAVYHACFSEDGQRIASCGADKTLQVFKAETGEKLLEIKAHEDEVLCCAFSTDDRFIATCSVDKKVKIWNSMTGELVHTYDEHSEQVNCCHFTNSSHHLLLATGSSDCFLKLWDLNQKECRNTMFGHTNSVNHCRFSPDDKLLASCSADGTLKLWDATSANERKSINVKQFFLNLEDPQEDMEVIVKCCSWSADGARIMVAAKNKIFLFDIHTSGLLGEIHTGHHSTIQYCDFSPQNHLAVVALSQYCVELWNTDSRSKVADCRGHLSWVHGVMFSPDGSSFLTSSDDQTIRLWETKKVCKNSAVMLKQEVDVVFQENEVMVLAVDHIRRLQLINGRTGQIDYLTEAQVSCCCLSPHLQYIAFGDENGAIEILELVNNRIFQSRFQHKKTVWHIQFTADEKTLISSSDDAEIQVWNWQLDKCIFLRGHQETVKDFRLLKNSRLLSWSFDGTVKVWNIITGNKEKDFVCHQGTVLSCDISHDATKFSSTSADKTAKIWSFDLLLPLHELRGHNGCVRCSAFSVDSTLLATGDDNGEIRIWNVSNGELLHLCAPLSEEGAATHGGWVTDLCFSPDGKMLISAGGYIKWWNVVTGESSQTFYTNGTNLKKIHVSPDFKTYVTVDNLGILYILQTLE
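Medium: Hepes buffer, pH 7.5 / System: biochemical Apaf-1 apoptosome reconstitution / Measured by: Rh110 fluorescence, excitation 480 nm, emission 540 nm / Times: compound with Apaf-1, dATP, procaspase-3 30 min, then 50 min reaction, room temperature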
UBC13 inh = inhibitors of human UBC13 polyubiquitin chain formation; inhibition, % at 20 µM; P61088; actives 0.47% (n = 330,000); TR-FRET; AID 485273; in the data active = inhibition above about 45%, passing the limit was not always enough
MEKK2 WT-MEK5 = raises or lowers MEK5 binding to wildtype human MEKK2 PB1 domain | Q9Y2U5 | bead flow cytometry, Alexa488-MEK5 binding to MEKK2 WT; actives lie on both sides | binding response (% of control), % at 10 µM | actives 1.1% (n = 290,000) | AID 1531; in the data active = binding response below about 67% or above about 130%
* hit, by the source's call; ? = inconclusive; · = no result shown; [ ] = dose if it differs, or a comment.

SMILES	MEKK2mut PB1 HTS	MEKK3 PB1 HTS	Apaf-1 inh	UBC13 inh	MEKK2 WT-MEK5
CCCCC(=O)NC(=S)Nc1cccc(NC(=O)c2ccco2)c1	10	106	9	5	103
CC1(C)NC(=O)N(CC(=O)N2CCCC(C(F)(F)F)C2)C1=O (stereo not given)	·	·	-6	-2	·
CCOC(=O)c1ccc(N/C(=N\S(=O)(=O)c2ccc(F)cc2F)c2ccccc2)cc1	7	103	20	3	115
CN1\C(=C/C=C/C=C/C=[N+](C)C)C(C)(C)c2ccccc21	-23	89	·	·	-3.0*
Oc1c(N=NC(=S)Nc2ccccc2F)c2ccccc2n1Cc1ccc(F)cc1	-2	103	3	-42	93
CN1CCN(c2ccc(NC(=O)c3ccc(Oc4ccccc4)cc3)cc2)CC1	27*	100	17	21	124
CNC(=O)COC(=O)CNC(=O)c1cc(Cl)cc([N+](=O)[O-])c1	-2	127	-1	-10	115
Cc1c(N=C/C=C2/N(C)c3ccccc3C2(C)C)c(=O)n(-c2ccccc2)n1C	1	76	2	-1	-5.0*
COc1cc2ccccc2cc1C(=O)OCC(=O)N(CC(C)C)c1c(N)n(Cc2ccccc2)c(=O)[nH]c1=O	·	·	-7	3	·
Cc1ccc(C(=O)N/C(=C\c2ccc(-c3ccccc3[N+](=O)[O-])o2)C(=O)NCCCN2CCOCC2)cc1	8	103	65*	-23	112
Cc1ccc(N(CC(=O)NCc2ccccn2)S(=O)(=O)c2ccccc2)cc1C	5	99	7	8	99
O=C(c1ccc(S(=O)(=O)N2CCCCCC2)cc1)N1CCC(CN2C(=O)c3cccc4cccc(c34)C2=O)CC1	-2	102	20	46*	102
Nc1c(C(=O)NC2CCCC2)c2nc3ccccc3nc2n1N	0	98	19	3	99
O=C(Cc1cc(=O)[nH][nH]1)N/N=C/c1ccccc1Cl	3	105	77*	-2	104
COc1ccc(S(=O)(=O)Nc2ccc(-n3cnnn3)cc2)cc1[N+](=O)[O-]	·	·	0	-4	·
CC(NS(=O)(=O)c1ccc(Br)cc1)C(=O)NCCc1ccccc1 (stereo not given)	12	101	2	2	94
CN(C)C(CNC(=S)Nc1ccc(F)cc1)c1cccnc1 (stereo not given)	2	103	-13	12	104
Cc1cccc(-n2c(-c3ccccc3)c[nH]c2=S)c1C	0	98	13	2	101
CN1CCc2nc(SCc3ccc(Cl)cc3)c(C#N)c(-c3cccs3)c2C1	28	104	83*	-23	129
O=C(NC(=S)Nn1cnc2c(cnn2-c2ccccc2)c1=O)c1ccc(Oc2ccccc2)cc1	-1	103	41*	-12	99
CCN(CC(=O)Nc1c(F)cccc1F)C(=O)C1CCN(C(=O)c2ccc(F)cc2)CC1	·	·	6	-4	·
Cc1nc(C(=O)NC2CCCCC2)sc1C1(C)CC(c2cccnc2)=NO1 (stereo not given)	2	98	12	-6	98
O=C(O)c1cc(O)c2c(c1)[C@@H]([C@H]1c3cc(C(=O)O)cc(O)c3C(=O)c3c(O[C@@H]4O[C@H](CO)[C@@H](O)[C@H](O)[C@H]4O)cccc31)c1cccc(O[C@@H]3O[C@H](CO)[C@@H](O)[C@H](O)[C@H]3O)c1C2=O	·	·	99*	?	·
COc1ccc(C(c2nnnn2C(C)C)N2CCN(C(=O)c3ccco3)CC2)cc1 (stereo not given)	-20	53*[inhibitor]	11	-9	46*[inhibitor]
COc1cc(S(=O)(=O)N2CC(=O)Nc3ccccc32)ccc1NC(C)=O	5	102	-5	2	100
SMILES	MEKK2mut PB1 HTS	MEKK3 PB1 HTS	Apaf-1 inh	UBC13 inh	MEKK2 WT-MEK5
COc1ccc(CCN(C)C(=O)c2c(C)nn(CC(C)C)c2Cl)cc1OC	-39	55*[inhibitor]	16	10	44*[inhibitor]
NC1=C(Br)C(=O)c2ccccc2C1=O	2	97	71*	-360	97
CCO/C=C1/C(=O)N(Cc2ccccc2)C(=O)c2ccccc21	0	101	62*	-19	101
CN(C)CCCNC(=O)/C(=C\c1ccc(-c2cccc([N+](=O)[O-])c2)o1)NC(=O)c1ccccc1	6	109	13	29	101
CC(=O)c1ccc(NC(=O)c2ccc3nc(-c4ccco4)c(-c4ccco4)nc3c2)cc1	1	98	52*	28	90
O=C1C=C(Nc2ccc(F)cc2)c2ccccc2C1=O	·	·	87*	-256	·
Cc1c(C)n(C)c2ccc(C(=O)NCCCN3CCN(c4ccc(F)cc4)CC3)cc12	7	98	25	22	134*
CCOC(=O)C1CCCN(C(=S)Nc2cccc(Cl)c2)C1 (stereo not given)	10	96	-1	-5	102
COc1ccc2nc(NC(=O)CNS(=O)(=O)c3cccs3)sc2c1	-8	101	-7	5	89
Cc1cc(NS(=O)(=O)c2ccc(NC(=O)CSc3nc4ncc(Cl)cc4[nH]3)cc2)nc(C)n1	9	96	-21	8	-4.0*
COc1ccc(C(CNC(=O)c2oc3cc(Br)ccc3c2C)N2CCCCC2)cc1 (stereo not given)	30*	107	25	20	141*
CC(C)NC(=S)NNc1ncnc2sc3c(c12)CC(C)(C)OC3	·	·	-2	-12	·
CC(=O)C(Cc1ccccc1)NC(=O)COc1ccc2c(c1)OCO2 (stereo not given)	·	·	12	-6	·
OC(COCC(F)(F)C(F)(F)C(F)(F)C(F)F)Cn1c2ccc(Cl)cc2c2cc(Cl)ccc21 (stereo not given)	53*	100	-1	-3	135
Cc1ccc2sc(N(CCCN(C)C)C(=O)CCS(=O)(=O)c3ccccc3)nc2c1C	16	107	25	11	151*
Cc1cccc(OCc2nnc(SCC(=O)NC3CCCC3)n2C)c1	0	102	7	3	100
CC(C)(C)C(=O)Nc1ccc(/C=C/C(=O)c2ccco2)cc1	2	100	13	-4	104
CCOC(=O)NNc1ccc2nonc2c1[N+](=O)[O-]	-17	92	96*	-82	92

Compound activity from PubChem BioAssay.
